# What was measured:
# L1210 [1] = test: Antitumor activity in the mice with intraperitoneal implanted L1210 lymphoid leukemia at the dose of 75 mg/kg/day x 5 was determined as mean survival of treated group compared to untreated; 17.5/9.5; format: functional, Mus musculus
# L1210 [2] = test: Antitumor activity in the mice with intraperitoneal implanted L1210 lymphoid leukemia at the dose of 50 mg/kg/day x 5 was determined as mean survival of treated group compared to untreated; 16/9.5; format: functional, Mus musculus
# Summary of the method: (§1)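 C3D2F1/J female mice (C3H/HeJ female × DBA/2J male), groups of six to eight, average weight 25 g. Inoculated ip with 1 × 10^6 L1210 ascites cells taken from DBA/2Ha donor mice bearing 3-5 day old tumors. Compounds were dissolved in 0.154 N NaOH, neutralized with 0.154 N HCl (final 0.9% NaCl), and given ip daily for 5 days from 24 h post-implant. Median survival T/C; ILS = (T/C − 1) × 100; 30-day survivors counted.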
# L1210 [3] = test: Antitumor activity in the mice with intraperitoneal implanted L1210 lymphoid leukemia at the dose of 100 mg/kg/day x 5 was determined as mean survival of treated group compared to untreated; 7/11; format: functional, Mus musculus; summary of the method: as §1
# L1210 [4] = test: Antitumor activity in the mice with intraperitoneal implanted L1210 lymphoid leukemia at the dose of 25 mg/kg/day x 5 was determined as mean survival of treated group compared to untreated; 14/8.5; format: functional, Mus musculus; summary of the method: as §1
# L1210 [5] = test: Antitumor activity in the mice with intraperitoneal implanted L1210 lymphoid leukemia at the dose 100 mg/kg/day x 5 was determined as percentage increase in the life span as compared with control tumor bearers; format: functional; details: Mus musculus, L1210, ip
# Summary of the method: (§2)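 Female C3D2F1/J mice (C3H/HeJ × DBA/2J), groups of six to eight, average weight 25 g. Each mouse got 1 × 10^6 L1210 ascites cells ip, taken from DBA/2Ha donor mice bearing 3-5 day tumors. Compound was dissolved in 0.154 N NaOH and neutralized with 0.154 N HCl (final 0.9% NaCl). Dosed ip daily ×5, starting 24 h after implant. Recorded body weight change on day 8, survival range, median survival and 30-day survivors. ILS = (T/C − 1) × 100.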
# L1210 [6] = test: Antitumor activity in mice with intraperitoneal implanted L1210 lymphoid leukemia at the dose 75 mg/kg/day x 5 was determined as weight change (g/mouse) on 8th day; format: functional
# Summary of the method: (§3)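 C3D2F1/J female mice (C3H/HeJ × DBA/2J), groups of six to eight, average 25 g, inoculated ip with 1 × 10^6 L1210 ascites cells taken from DBA/2Ha donor mice carrying 3-5 day tumors. Compound dissolved in 0.154 N NaOH, then neutralized with 0.154 N HCl to give 0.9% NaCl. Given ip daily for 5 consecutive days starting 24 h after implantation. Body weight change per mouse recorded on day 8.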
# L1210 [7] = test: In Vitro evaluation for the antiproliferative activity by observing the growth inhibition of L1210 lymphoid leukemia cells in culture at 72 hour; format: functional, Mus musculus
# Summary of the method: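 Growth of L1210 lymphoid leukemia cells in culture measured by Trypan blue exclusion of viable cells after 72 h of drug exposure. ED50 is the concentration giving 50% growth inhibition. In some runs the compound was first preincubated in medium at 37 °C for 24 or 48 h before the assay.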
# L1210 [8] = test: Antitumor activity in mice with intraperitoneal implanted L1210 lymphoid leukemia at the dose 25 mg/kg/day x 5 was determined as weight change (g/mouse) on 8th day; format: functional; summary of the method: as §3
# L1210 [9] = test: Antitumor activity in mice with intraperitoneal implanted L1210 lymphoid leukemia at the dose 50 mg/kg/day x 5 was determined as weight change (g/mouse) on 8th day; format: functional; summary of the method: as §3
# L1210 [10] = test: Antitumor activity in the mice with intraperitoneal implanted L1210 lymphoid leukemia at the dose 100 mg/kg/day x 5 was determined and number of animals survived on 30 th day were reported; 0/6; format: functional, Mus musculus; summary of the method: as §2
# L1210 [11] = test: Antitumor activity in the mice with intraperitoneal implanted L1210 lymphoid leukemia at the dose 25 mg/kg/day x 5 was determined and number of animals survived on 30 th day were reported; 0/8; format: functional, Mus musculus; summary of the method: as §2
# L1210 [12] = test: Antitumor activity in the mice with intraperitoneal implanted L1210 lymphoid leukemia at the dose 50 mg/kg/day x 5 was determined as Survival time in days; Range is 14-17 days; format: functional, Mus musculus; summary of the method: as §2
# L1210 [13] = test: Antitumor activity in the mice with intraperitoneal implanted L1210 lymphoid leukemia at the dose 50 mg/kg/day x 5 was determined and number of animals survived on 30 th day were reported; 0/8; format: functional, Mus musculus; summary of the method: as §2
# L1210 [14] = test: Antitumor activity in the mice with intraperitoneal implanted L1210 lymphoid leukemia at the dose 75 mg/kg/day x 5 was determined and number of animals survived on 30 th day were reported; 0/8; format: functional, Mus musculus; summary of the method: as §1
# L1210 [15] = test: Antitumor activity in the mice with intraperitoneal implanted L1210 lymphoid leukemia at the dose 50 mg/kg/day x 5 was determined as percentage increase in the life span as compared with control tumor bearers; format: functional; details: Mus musculus, L1210, ip; summary of the method: as §1
# L1210 [16] = test: Antitumor activity in the mice with intraperitoneal implanted L1210 lymphoid leukemia at the dose 75 mg/kg/day x 5 was determined as percentage increase in the life span as compared with control tumor bearers; format: functional; details: Mus musculus, L1210, ip; summary of the method: as §1
# L1210 [17] = test: Antitumor activity in the mice with intraperitoneal implanted L1210 lymphoid leukemia at the dose 100 mg/kg/day x 5 was determined as Survival time in days; Range is 7-8 days; format: functional, Mus musculus; summary of the method: as §2
# L1210 [18] = test: Antitumor activity in the mice with intraperitoneal implanted L1210 lymphoid leukemia at the dose 75 mg/kg/day x 5 was determined as Survival time in days; Range is 14-18 days; format: functional, Mus musculus; summary of the method: as §1
# L1210 [19] = test: Antitumor activity in the mice with intraperitoneal implanted L1210 lymphoid leukemia at the dose 25 mg/kg/day x 5 was determined as Survival time in days; Range is 12-18 days; format: functional, Mus musculus; summary of the method: as §2
# L1210 [20] = test: Antitumor activity in the mice with intraperitoneal implanted L1210 lymphoid leukemia at the dose 25 mg/kg/day x 5 was determined as percentage increase in the life span as compared with control tumor bearers; format: functional; details: Mus musculus, L1210, ip; summary of the method: as §2
smiles,measurement,setting,value
C[C@]12CCC(=O)C=C1CC[C@H]1[C@@H]3CC[C@](O)(C(=O)COP(=O)(O)OC[C@H]4O[C@@H](n5ccc(N)nc5=O)[C@@H](O)[C@@H]4O)[C@@]3(C)C[C@H](O)[C@@]12F,Survival time,L1210 [1],17.5 days
same,T/C,L1210 [2],16
same,T/C,L1210 [3],7
same,T/C,L1210 [4],14
same,ILS at 100 mg/kg/day,L1210 [5],-36%
same,Weight change,L1210 [6],0.52 g mouse-1
same,ED 50,L1210 [7],80 nM
same,Weight change,L1210 [8],-1.09 g mouse-1
same,Weight change,L1210 [9],0.39 g mouse-1
same,Survivors,L1210 [10],0
same,Survivors,L1210 [11],0
same,Survival time,L1210 [12],14 days
same,Survivors,L1210 [13],0
same,Survivors,L1210 [14],0
same,ILS at 50 mg/kg/day,L1210 [15],68%
same,ILS at 75 mg/kg/day,L1210 [16],84%
same,Survival time,L1210 [17],7 days
same,Survival time,L1210 [18],14 days
same,Survival time,L1210 [19],12 days
same,ILS at 25 mg/kg/day,L1210 [20],65%
